Experiment [1] addresses T1, Adrenergic receptor alpha-1 (Rattus norvegicus, UniProt P15823+P23944+P43140).
T1 sequence (P15823 whole entry): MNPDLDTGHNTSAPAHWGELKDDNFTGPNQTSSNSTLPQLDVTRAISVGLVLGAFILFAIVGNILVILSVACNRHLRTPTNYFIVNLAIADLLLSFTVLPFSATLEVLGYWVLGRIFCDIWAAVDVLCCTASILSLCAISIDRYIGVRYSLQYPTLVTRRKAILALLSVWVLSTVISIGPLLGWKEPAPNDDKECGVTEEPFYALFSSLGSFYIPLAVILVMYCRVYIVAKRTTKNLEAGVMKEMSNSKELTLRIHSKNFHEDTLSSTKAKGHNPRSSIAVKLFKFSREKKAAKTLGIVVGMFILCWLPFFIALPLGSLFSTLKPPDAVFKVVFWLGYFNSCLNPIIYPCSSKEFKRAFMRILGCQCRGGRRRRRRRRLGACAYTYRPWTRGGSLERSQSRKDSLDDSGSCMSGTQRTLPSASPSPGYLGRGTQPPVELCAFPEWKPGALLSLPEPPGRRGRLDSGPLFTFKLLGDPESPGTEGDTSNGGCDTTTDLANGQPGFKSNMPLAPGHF
T1 sequence (P23944 whole entry): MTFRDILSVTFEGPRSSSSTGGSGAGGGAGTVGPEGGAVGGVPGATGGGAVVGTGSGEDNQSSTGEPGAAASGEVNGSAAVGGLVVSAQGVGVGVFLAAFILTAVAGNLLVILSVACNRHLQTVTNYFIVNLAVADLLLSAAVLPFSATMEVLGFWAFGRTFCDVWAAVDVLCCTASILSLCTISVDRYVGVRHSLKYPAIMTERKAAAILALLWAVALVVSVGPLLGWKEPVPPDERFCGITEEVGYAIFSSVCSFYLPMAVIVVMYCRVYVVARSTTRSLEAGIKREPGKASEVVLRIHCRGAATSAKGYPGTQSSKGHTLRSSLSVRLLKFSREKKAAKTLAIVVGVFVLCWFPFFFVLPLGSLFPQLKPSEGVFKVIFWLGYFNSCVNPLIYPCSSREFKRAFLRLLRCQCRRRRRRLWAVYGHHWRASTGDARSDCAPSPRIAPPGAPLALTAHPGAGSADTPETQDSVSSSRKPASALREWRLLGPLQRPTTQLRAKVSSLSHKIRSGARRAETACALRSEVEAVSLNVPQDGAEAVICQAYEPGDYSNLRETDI
T1 sequence (P43140 whole entry): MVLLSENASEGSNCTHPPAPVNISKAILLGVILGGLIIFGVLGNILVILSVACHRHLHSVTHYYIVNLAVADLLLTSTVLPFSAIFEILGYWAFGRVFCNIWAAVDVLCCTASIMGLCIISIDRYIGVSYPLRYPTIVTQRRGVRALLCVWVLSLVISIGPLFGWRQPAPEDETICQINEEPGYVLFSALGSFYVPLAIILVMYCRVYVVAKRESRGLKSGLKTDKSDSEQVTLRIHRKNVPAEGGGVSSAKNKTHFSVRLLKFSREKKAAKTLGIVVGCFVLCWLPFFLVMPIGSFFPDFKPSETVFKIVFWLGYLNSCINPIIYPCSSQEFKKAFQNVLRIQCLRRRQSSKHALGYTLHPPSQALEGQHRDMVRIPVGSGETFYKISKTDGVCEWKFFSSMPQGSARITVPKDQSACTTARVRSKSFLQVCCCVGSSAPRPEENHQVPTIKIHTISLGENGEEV
The experiment can be described thus: In vitro binding affinity against Alpha-1 adrenergic receptor using [3H]prazosin as radioligand. Type of experiment: protein assay.

For another experiment, the target named is Glutamate NMDA receptor. Description: In vitro inhibition of glutamate induced neuronal death in primary cultures of rat hippocampal neurons. Type of experiment: functional, tissue-based, Hippocampus.
The species entered for experiment [2] is Rattus norvegicus. The experiment can be described thus: Selectivity between protection against glutamate-induced neuronal damage and alpha 1 adrenergic affinity; Not significant. In short, it runs like this:
(§1)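 Selectivity index: ratio of α1 adrenergic affinity ([3H]prazosin binding IC50) to neuroprotection IC50 (inhibition of glutamate-induced death of primary rat hippocampal neurons).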

For experiment [3], the species on record is Rattus norvegicus. The experiment can be described thus: Selectivity between protection against glutamate-induced neuronal damage and alpha 1 adrenergic affinity. The method in brief:
as §1

The nature of experiment [4]: In vivo inhibition of NMDA-stimulated fos induction in mouse following i.p. administration. Type of experiment: functional. The note with it: ip. In short, it runs like this: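 Male CF-1 mice (20–25 g), 12 h light/dark, 22 °C. Compound in 50% poly(ethylene glycol) given ip 30 min before NMDA 75 mg/kg ip (subseizure dose). After 1 h: pentobarbital, paraformaldehyde perfusion, two 50 μm hippocampal coronal sections per brain. Sheep anti-Fos (1:1500) immunostaining by avidin–biotin method, glucose oxidase substrate. ED50 calculated against vehicle-only and NMDA-only sections.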

Experiment [5] deals with Rattus norvegicus. The experiment can be described thus: In vivo inhibition of haloperidol-induced catalepsy in rat following s.c. administration. Format: functional. The note with it: sc.

Calls of active or inactive are those of the source. The calls are words filed in the database; no cut-off is given here.

The term IC50 denotes the concentration that inhibits the measured activity by half. `C[C@@H]([C@@H](O)c1ccc(O)cc1)N1CCN(C(=O)c2ccccc2)CC1`: the IC50 (in experiment [1]; against Glutamate NMDA receptor) was more than 10 µM throughout. For the same compound, in the experiment listed under Rattus norvegicus [2], the Selectivity ratio result is “inactive”.

As for `C[C@@H]([C@@H](O)c1ccc(O)cc1)N1CCC(O)(Cc2ccccc2)CC1`, the IC50 in experiment [1] was more than 10 µM. Besides, in the experiment listed under Rattus norvegicus [3], the Selectivity ratio was more than 172.

Compound `C[C@@H]([C@@H](O)c1ccc(O)cc1)N1CCC(O)(c2ccccc2)CC1` (stereo in doubt; 10) [TRAXOPRODIL] showed an IC50 in experiment [1] of 5.7 µM.

For orientation: ED50 means the dose that gives a 50% effect, or the effect in half of the subjects. A lower ED50 goes with an effect at a small dose. For the compound `C[C@H]([C@H](O)c1ccc(O)cc1)N1CCC(O)(c2ccccc2)CC1`, the IC50 in experiment [1] was determined as 8.45 µM. Further, the ED50 in experiment [4] was 5 mg/kg; with Rattus norvegicus [5] it was 0.5 mg/kg.

`C[C@@H]([C@@H](O)c1ccccc1)N1CCC(O)(c2ccccc2)CC1`: the concentration for half-maximal inhibition (IC50) was more than 10 µM in experiment [1] and more than 1 µM against Glutamate NMDA receptor. In addition, in the experiment listed under Rattus norvegicus [2], the Selectivity ratio result is “inactive”.

Take `Cc1ccc(C2(O)CCN([C@@H](C)[C@@H](O)c3ccc(O)cc3)CC2)cc1`: the figures for the IC50 (in experiment [1]; against Glutamate NMDA receptor) were 2.166 µM and 0.0027 µM, respectively. Moreover, the Selectivity ratio in the experiment listed under Rattus norvegicus [3] turned out to be 1080.

Consider `C[C@@H]([C@@H](O)c1ccc(O)cc1)N1CCC(O)(CCc2ccccc2)CC1`, for which the half-inhibitory concentration (IC50) in experiment [1] amounted to 0.137 µM; against Glutamate NMDA receptor it was 0.0013 µM. The Selectivity ratio in the experiment filed under Rattus norvegicus [3] is 105.

As for `C[C@@H]([C@@H](O)c1ccc(O)cc1)N1CCC(O)(CCCCc2ccccc2)CC1`, the IC50 in experiment [1] turned out to be 2.3 µM; at Glutamate NMDA receptor, 1 µM. For the same compound, the Selectivity ratio in the experiment listed under Rattus norvegicus [3] amounted to 2.3.

Regarding `C[C@@H]([C@@H](O)c1ccc(Cl)cc1)N1CCC(O)(c2ccccc2)CC1`, the IC50 in experiment [1] is 3.133 µM; against Glutamate NMDA receptor, more than 1 µM. The Selectivity ratio entry in the experiment listed under Rattus norvegicus [2] was “inactive”.

In experiment [1], `C[C@@H]([C@@H](O)c1ccc(O)cc1)N1CCC(O)(c2ccccc2)CC1` (stereo in doubt) [TRAXOPRODIL] gave an IC50 of 19.52 µM. Besides, the ED50 is 1 mg/kg in experiment [4] and 0.4 mg/kg with Rattus norvegicus [5].

With `C[C@@H]([C@@H](O)c1ccc(O)cc1)N1CCC(O)(CCCc2ccccc2)CC1`, the IC50 in experiment [1] worked out at 2.35 µM; at Glutamate NMDA receptor it was 0.0157 µM. Moreover, the Selectivity ratio in the experiment filed under Rattus norvegicus [3] is 150.

For the compound `CC[C@@H]([C@@H](O)c1ccc(O)cc1)N1CCC(O)(Cc2ccccc2)CC1`, the results for the IC50 (in experiment [1]; on Glutamate NMDA receptor) were more than 10 µM and 0.068 µM, respectively. In addition, in the experiment listed under Rattus norvegicus [3], the Selectivity ratio is more than 147.

On to `C[C@@H]([C@@H](O)c1ccc(O)cc1)N1CCC(O)(c2ccc(F)cc2)CC1`, for which the IC50 in experiment [1] was determined as 2.7 µM; against Glutamate NMDA receptor, 0.004 µM. In the experiment filed under Rattus norvegicus [3], the Selectivity ratio was 675.

`C[C@@H]([C@@H](O)c1ccc(O)cc1)N1CCN(Cc2ccccc2)CC1`: in the experiment listed under Rattus norvegicus [2], the Selectivity ratio entry was “inactive”.

Take `CCC[C@@H]([C@@H](O)c1ccc(O)cc1)N1CCC(O)(Cc2ccccc2)CC1`: the IC50 in experiment [1] was more than 10 µM. In the experiment filed under Rattus norvegicus [3], the Selectivity ratio was found to be 7.7.

As to `Oc1ccc(C(O)CN2CCC(O)(Cc3ccccc3)CC2)cc1` (stereo not given), the IC50 was more than 10 µM in experiment [1] and 0.063 µM against Glutamate NMDA receptor. Moreover, the Selectivity ratio in the experiment filed under Rattus norvegicus [3] was more than 158.

Consider `C[C@@H]([C@@H](O)c1ccc(F)cc1)N1CCC(O)(c2ccccc2)CC1`, for which the IC50 in experiment [1] was 6.9 µM; against Glutamate NMDA receptor it was more than 1 µM. In addition, the Selectivity ratio result in the experiment listed under Rattus norvegicus [2] was “inactive”.

The compound `COC1(Cc2ccccc2)CCN([C@@H](C)[C@@H](O)c2ccc(O)cc2)CC1` gave an IC50 at Glutamate NMDA receptor of more than 10 µM. In the experiment filed under Rattus norvegicus [2], the Selectivity ratio entry is “inactive”.

For the compound `C[C@@H]([C@@H](O)c1ccc(O)cc1)N1CCC(O)(c2ccc(Cl)cc2)CC1`, the IC50 in experiment [1] came out at 1.48 µM; against Glutamate NMDA receptor, 0.002 µM. Further, in the experiment filed under Rattus norvegicus [3], the Selectivity ratio is 740.
